From ChEMBL document CHEMBL5252603, “Discovery of 2-aminoquinolone acid derivatives as potent inhibitors of SARS-CoV-2” (Bioorg Med Chem Lett, 2023) come the findings set out here.

The test system of one series is Vero. The series is described as follows: Cytotoxicity against african green monkey Vero cells. The series is classed as toxicity, cell-based. The note with it: chlorocebus sabaeus. A digest of the protocol: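 Uninfected Vero cells were tested in parallel with the antiviral immunocytochemistry assay. CC50 was derived from at least two independent experiments.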

The test system of a further series is SARS-CoV-2. The series is described as follows: Antiviral activity against Severe acute respiratory syndrome coronavirus 2 infected in Vero cells. The class given is functional, organism-based. The note with it: Severe acute respiratory syndrome coronavirus 2, Vero.
Series [1] is described as follows: Selectivity index, ratio of CC50 for african green monkey Vero cells to EC50 for Severe acute respiratory syndrome coronavirus 2. The series is classed as toxicity. The following applies: read-out: Ratio CC50/EC50.
The subject of a further series is HFL1. Nature of the series: Cytotoxicity against human HFL1 cells. The class given is toxicity, cell-based. A digest of the protocol:
(§1)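 Cell viability was measured by the EZ-Cytox assay, with CC50 as the read-out. Cell lines: HFL-1, human embryonic lung; L929, mouse fibroblast; NIH 3T3, mouse embryonic fibroblast; CHO-K1, Chinese hamster ovary.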

The next series relates to L929. The series is described as follows: Cytotoxicity against mouse L929 cells. The class given is toxicity, cell-based. The procedure, abridged:
as §1

Another series has as its system NIH3T3. The series is described as follows: Cytotoxicity against mouse NIH3T3 cells. The series is classed as toxicity, cell-based. A digest of the protocol: as §1
For the next series, the system named is CHO-K1. Nature of the series: Cytotoxicity against CHO-K1 cells. The class given is toxicity, cell-based, Cricetulus griseus. The note with it: chinese hamster. A digest of the protocol:
as §1

The target in series [2] is Voltage-gated inwardly rectifying potassium channel KCNH2 (Homo sapiens, UniProt Q12809). The series is described as follows: Binding affinity to human ERG. The class given is toxicity. A digest of the protocol: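 hERG fluorescence polarization ligand-binding assay; IC50 read-out.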
Chain of Voltage-gated inwardly rectifying potassium channel KCNH2 (Q12809 whole entry): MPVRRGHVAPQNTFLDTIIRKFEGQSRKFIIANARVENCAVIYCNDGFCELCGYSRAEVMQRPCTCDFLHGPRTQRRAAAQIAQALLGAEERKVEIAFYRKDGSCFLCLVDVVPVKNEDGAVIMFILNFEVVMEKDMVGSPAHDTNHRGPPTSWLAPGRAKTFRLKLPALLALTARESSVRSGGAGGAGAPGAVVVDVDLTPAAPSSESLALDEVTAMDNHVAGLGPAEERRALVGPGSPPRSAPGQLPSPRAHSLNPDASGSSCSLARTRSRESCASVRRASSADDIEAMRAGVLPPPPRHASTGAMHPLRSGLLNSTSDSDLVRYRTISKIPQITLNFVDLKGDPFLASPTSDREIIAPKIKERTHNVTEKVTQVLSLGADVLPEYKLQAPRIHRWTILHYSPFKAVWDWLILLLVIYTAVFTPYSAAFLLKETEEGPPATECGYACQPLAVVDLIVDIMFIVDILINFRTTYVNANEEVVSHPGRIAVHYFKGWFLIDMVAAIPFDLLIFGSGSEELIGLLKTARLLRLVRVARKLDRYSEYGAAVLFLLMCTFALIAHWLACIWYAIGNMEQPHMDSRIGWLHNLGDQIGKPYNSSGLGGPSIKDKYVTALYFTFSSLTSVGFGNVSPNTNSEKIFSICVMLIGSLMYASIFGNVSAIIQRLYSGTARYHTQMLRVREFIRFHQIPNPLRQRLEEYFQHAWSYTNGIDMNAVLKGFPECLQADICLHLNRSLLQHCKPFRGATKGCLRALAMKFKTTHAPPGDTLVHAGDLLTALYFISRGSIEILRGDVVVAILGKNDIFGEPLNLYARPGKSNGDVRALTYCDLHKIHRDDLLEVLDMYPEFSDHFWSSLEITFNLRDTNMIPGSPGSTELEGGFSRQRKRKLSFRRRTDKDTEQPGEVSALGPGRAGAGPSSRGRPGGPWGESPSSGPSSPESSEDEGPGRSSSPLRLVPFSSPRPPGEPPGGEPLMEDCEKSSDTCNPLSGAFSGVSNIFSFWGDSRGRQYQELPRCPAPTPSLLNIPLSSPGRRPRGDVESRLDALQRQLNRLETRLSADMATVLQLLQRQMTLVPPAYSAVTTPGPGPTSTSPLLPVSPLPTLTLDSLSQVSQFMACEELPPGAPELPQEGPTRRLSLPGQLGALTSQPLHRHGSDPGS
Another series concerns the target T1, CYP1A2 (Homo sapiens, UniProt P05177).
T1 sequence (P05177 whole entry): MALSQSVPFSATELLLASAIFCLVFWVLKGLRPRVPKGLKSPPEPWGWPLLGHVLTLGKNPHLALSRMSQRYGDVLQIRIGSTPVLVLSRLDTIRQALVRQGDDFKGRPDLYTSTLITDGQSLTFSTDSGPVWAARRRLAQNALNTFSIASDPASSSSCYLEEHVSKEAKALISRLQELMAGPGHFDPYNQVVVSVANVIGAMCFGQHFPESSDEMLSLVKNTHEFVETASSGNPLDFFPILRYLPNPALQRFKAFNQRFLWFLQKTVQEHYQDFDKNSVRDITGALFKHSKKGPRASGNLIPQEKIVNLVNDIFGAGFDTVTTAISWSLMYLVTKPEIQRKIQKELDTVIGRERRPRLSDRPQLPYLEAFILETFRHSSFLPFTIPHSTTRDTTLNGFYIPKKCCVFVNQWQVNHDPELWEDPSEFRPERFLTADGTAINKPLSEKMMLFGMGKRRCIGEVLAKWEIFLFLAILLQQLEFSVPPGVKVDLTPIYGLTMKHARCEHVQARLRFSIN
The series is described as follows: Inhibition of human CYP1A2 at 10 uM relative to control. The series is classed as ADME.

In a further series the target is CYP2C9 (Homo sapiens, UniProt P11712). Nature of the series: Inhibition of human CYP2C9 at 10 uM relative to control. The series is classed as ADME.
Chain of CYP2C9 (P11712 whole entry): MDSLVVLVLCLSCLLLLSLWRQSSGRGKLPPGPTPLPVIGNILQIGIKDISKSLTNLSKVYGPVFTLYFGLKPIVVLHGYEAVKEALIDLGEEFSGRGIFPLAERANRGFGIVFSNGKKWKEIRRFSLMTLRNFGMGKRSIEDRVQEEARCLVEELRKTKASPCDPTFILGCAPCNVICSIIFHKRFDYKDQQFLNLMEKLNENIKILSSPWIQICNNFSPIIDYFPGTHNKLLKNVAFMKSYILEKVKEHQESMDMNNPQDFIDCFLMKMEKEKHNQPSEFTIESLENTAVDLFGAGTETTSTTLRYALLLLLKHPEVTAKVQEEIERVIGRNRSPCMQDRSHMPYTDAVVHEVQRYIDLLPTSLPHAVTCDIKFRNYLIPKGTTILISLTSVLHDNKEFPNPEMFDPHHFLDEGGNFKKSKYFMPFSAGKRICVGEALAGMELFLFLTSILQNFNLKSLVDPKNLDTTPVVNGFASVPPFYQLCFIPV
In the next series the target is CYP2C19 (Homo sapiens, UniProt P33261). Nature of the series: Inhibition of human CYP2C19 at 10 uM relative to control. The series is classed as ADME.
Chain of CYP2C19 (P33261 whole entry): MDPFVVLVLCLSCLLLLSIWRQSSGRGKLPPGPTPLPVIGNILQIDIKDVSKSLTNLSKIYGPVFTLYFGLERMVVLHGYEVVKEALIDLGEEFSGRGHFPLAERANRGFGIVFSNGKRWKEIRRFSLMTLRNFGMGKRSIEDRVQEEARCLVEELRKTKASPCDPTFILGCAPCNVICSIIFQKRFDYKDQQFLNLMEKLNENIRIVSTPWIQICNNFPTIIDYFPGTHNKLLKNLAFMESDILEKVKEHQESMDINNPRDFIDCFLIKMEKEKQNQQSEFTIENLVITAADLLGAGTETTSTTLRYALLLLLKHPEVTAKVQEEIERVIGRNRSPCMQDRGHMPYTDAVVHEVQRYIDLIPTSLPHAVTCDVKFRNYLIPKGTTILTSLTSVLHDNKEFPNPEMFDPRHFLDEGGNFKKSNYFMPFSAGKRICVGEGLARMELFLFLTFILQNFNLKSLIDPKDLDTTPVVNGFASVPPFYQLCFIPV
For the next series, the target named is CYP2D6 (Homo sapiens, UniProt P10635). Nature of the series: Inhibition of human CYP2D6 at 10 uM relative to control. The series is classed as ADME.
Chain of CYP2D6 (P10635 whole entry): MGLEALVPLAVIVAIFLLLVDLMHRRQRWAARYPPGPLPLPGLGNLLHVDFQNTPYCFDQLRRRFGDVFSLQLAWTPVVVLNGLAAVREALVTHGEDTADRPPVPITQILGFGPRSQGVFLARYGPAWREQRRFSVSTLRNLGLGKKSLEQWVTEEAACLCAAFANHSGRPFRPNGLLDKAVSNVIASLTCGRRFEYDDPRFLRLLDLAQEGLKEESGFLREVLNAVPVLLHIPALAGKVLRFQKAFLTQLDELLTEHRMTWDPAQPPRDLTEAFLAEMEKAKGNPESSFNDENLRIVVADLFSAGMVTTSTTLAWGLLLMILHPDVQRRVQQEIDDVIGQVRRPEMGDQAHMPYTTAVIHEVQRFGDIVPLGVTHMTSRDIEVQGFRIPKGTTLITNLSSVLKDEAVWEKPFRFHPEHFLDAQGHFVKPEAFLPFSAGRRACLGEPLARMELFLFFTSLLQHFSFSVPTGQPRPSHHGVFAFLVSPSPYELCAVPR
A further series addresses CYP3A4 (Homo sapiens, UniProt P08684). The series is described as follows: Inhibition of human CYP3A4 at 10 uM relative to control. The series is classed as ADME.
Series [3] is described as follows: Microsomal stability in mouse liver microsomes assessed as compound remaining after 30 mins in presence of NADPH. The note with it: read-out: Stability. The series is classed as ADME, Microsome. On the technique in general: Liver microsomes are vesicles of endoplasmic reticulum, rich in cytochrome P450 enzymes.
A short description of series [4]: Microsomal stability in rat liver microsomes assessed as compound remaining after 30 mins in presence of NADPH. The series is classed as ADME, Microsome. The following applies: read-out: Stability.
Series [5] in a line: Microsomal stability in dog liver microsomes assessed as compound remaining after 30 mins in presence of NADPH. The following applies: read-out: Stability. The class given is ADME, Canis lupus familiaris, Microsome.
A short description of series [6]: Microsomal stability in human liver microsomes assessed as compound remaining after 30 mins in presence of NADPH. The class given is ADME, Microsome. The note with it: read-out: Stability.

Molecules are shown by their SMILES.

Chain of CYP3A4 (P08684 whole entry): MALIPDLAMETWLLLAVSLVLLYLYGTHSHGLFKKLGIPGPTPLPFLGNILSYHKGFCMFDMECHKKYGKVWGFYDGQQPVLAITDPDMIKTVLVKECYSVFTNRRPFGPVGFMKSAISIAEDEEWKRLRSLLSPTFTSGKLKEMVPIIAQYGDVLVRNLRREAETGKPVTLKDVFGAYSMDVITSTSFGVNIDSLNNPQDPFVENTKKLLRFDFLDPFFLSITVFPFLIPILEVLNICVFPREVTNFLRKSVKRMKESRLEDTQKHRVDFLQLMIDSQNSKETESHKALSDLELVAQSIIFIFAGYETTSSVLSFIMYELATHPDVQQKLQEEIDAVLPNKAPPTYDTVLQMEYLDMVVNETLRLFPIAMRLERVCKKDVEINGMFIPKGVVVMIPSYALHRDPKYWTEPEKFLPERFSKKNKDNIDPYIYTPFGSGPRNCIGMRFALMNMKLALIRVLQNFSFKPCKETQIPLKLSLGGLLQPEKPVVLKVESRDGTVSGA

For `CCC(CC)COC(=O)[C@H](C)N[P@](=O)(OC[C@H]1O[C@@](C#N)(c2ccc3c(N)ncnn23)[C@H](O)[C@@H]1O)Oc1ccccc1`, in the series on Vero, the CC50 – broadly, the concentration that lowers cell viability or growth by half – was more than 25 µM.
As to `CCN(CC)CCCC(C)Nc1ccnc2cc(Cl)ccc12` (stereo not drawn) [CHLOROQUINE], the midpoint of the response with SARS-CoV-2, the EC50, lay at 8.2 µM. The compound also yielded a CC50 in the series with Vero of more than 25 µM. The selectivity ratio in series [1] amounted to 3.
With `O=C(O)c1c(Nc2cccc(F)c2)[nH]c2cc(Cl)ccc2c1=O`, it took 1.5 µM to reach a half-maximal effect in the series with SARS-CoV-2 (EC50). Moreover, the CC50 in the series with Vero was more than 25 µM; in the series on HFL1 it was 48 µM; with L929, more than 100 µM; in the series on NIH3T3 it was 67 µM; with CHO-K1 it was 55 µM. In addition, in series [1], the selectivity ratio is 16. Also, the IC50 (in general, the concentration at which inhibition is half-maximal) in [2] was more than 100 µM. In addition, the inhibition (usually the relative decrease from the control value, in per cent) at 10 µM against CYP1A2 is 72%; at CYP2C9, 59%; at CYP2C19 it was 9%; on CYP2D6, 3%; against CYP3A4, less than 1%. The remaining at 0.5 h in [3] came to 24%; in series [4], 14%; in series [5], 65%; in series [6], 62%.
Take `COC(=O)c1c([S+](C)[O-])[nH]c2ccccc2c1=O` (stereo not drawn): the EC50 (as a rule, the concentration giving half of the maximal effect) in the series with SARS-CoV-2 amounted to 13.4 µM. Moreover, the CC50 with Vero is more than 25 µM. The selectivity ratio in [1] stood at 1.9.
For `O=C(O)c1c(Nc2ccc(F)cc2)[nH]c2cc(F)c(F)cc2c1=O`, the concentration for a half-maximal effect (EC50) in the series on SARS-CoV-2 is 3.5 µM. In addition, the CC50 in the series on Vero was more than 25 µM. In addition, the selectivity ratio in series [1] turned out to be 7.2.
The compound `O=C(O)c1c(Nc2cccc(F)c2)[nH]c2cc(F)c(F)cc2c1=O` came in with an EC50 with SARS-CoV-2 of 3.3 µM. The cytotoxic concentration (CC50) in the series with Vero was more than 25 µM. In addition, the selectivity ratio in series [1] was 7.5.
Compound `CNC(=O)c1c(Nc2cccc(F)c2)[nH]c2cc(Cl)ccc2c1=O` gave an EC50 with SARS-CoV-2 of 7.9 µM. For the same compound, in the series on Vero, the CC50 is more than 25 µM. Besides, the selectivity ratio in series [1] stood at 3.2.
Regarding `O=C(O)c1c(Nc2cccc(F)c2)[nH]c2ccccc2c1=O`, in the series on SARS-CoV-2, the EC50 turned out to be 4 µM. The compound also registered a CC50 in the series on Vero of more than 25 µM. The selectivity ratio in series [1] came to 6.2.
`COC(=O)c1c([S+](C)[O-])[nH]c2cc(Cl)ccc2c1=O` (stereo not drawn) gave an EC50 in the series with SARS-CoV-2 of 9.4 µM. In the series with Vero, this compound gave a CC50 of 12 µM. Also, in series [1], the selectivity ratio stood at 1.3.
In the same order, the values of `O=c1cc(Nc2cccc(F)c2)[nH]c2cc(F)c(F)cc12` are more than 25 µM, more than 25 µM and 1.
As for `O=C(O)c1c(Nc2cccc(F)c2)[nH]c2ccc(Cl)cc2c1=O`, the response in the series with SARS-CoV-2 was half-maximal at 1.5 µM (EC50). For the same compound, the CC50 in the series on Vero was more than 25 µM. Further, the selectivity ratio in [1] amounted to 17.
In the series with SARS-CoV-2, `O=C(O)c1c(Nc2ccc(F)cc2)[nH]c2ccc(Cl)cc2c1=O` gave an EC50 of 2.8 µM. Besides, the CC50 with Vero was more than 25 µM. Also, in series [1], the selectivity ratio is 8.9.
Take `O=C(O)c1c(NC2CCCCC2)[nH]c2cc(Cl)ccc2c1=O`: a half-maximal effect in the series with SARS-CoV-2 (EC50) was put at 4.4 µM. The same compound returned a CC50 with Vero of more than 25 µM. Moreover, the selectivity ratio in [1] is 5.7.
The compound `CC(C)(C)[C@H](NC(=O)C(F)(F)F)C(=O)N1C[C@H]2[C@@H]([C@H]1C(=O)N[C@H](C#N)C[C@@H]1CCNC1=O)C2(C)C` gave a CC50 in the series with Vero of more than 25 µM.
On to `COc1ccc2[nH]c(Nc3cccc(F)c3)c(C(=O)O)c(=O)c2c1`, for which the EC50 in the series on SARS-CoV-2 is 3.3 µM. The same compound showed a CC50 in the series on Vero of more than 25 µM. The selectivity ratio in [1] was 7.6.
The compound `CN(C)CCCNc1[nH]c2cc(Cl)ccc2c(=O)c1C(=O)O` returned a concentration giving a half-maximal response (EC50) in the series with SARS-CoV-2 of more than 25 µM. In the series on Vero, this compound returned a CC50 of more than 25 µM. Further, the selectivity ratio in series [1] came out at 1.
